“Also recorded” adds a separate entry of the source. Read-outs that look alike come from different tables or passages of the source.
What was measured:
[1] = test system: platelet function; assay type: in vivo, human; conditions: 15 minutes post dose
Summary of the method: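 Patients with STEMI were given one subcutaneous upper-arm injection before pPCI at 0.075, 0.090 or 0.110 mg/kg. Whole blood in 3.2% citrate was sampled pre-dose and at 15, 30, 45, 60, 90, 120 and 180 min, plus 240 min for cohorts 2–3. It was read on the VerifyNow P2Y12 iso-TRAP channel (3-4 μM iso-TRAP) as percent inhibition.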

[2] = test system: platelet function; assay: VerifyNow Base channel; assay type: in vivo, human; conditions: for Base channel inhibition of platelet function, mean (min-max): 15 minutes post dose
Summary of the method: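 STEMI patients received a single subcutaneous dose in the upper arm before pPCI (0.075, 0.090 or 0.110 mg/kg cohorts). Citrated (3.2%) whole blood was drawn pre-dose and at 15–180 min, plus 240 min for cohorts 2–3. It was tested in the VerifyNow P2Y12 cartridge Base channel (20 μM iso-TRAP plus PAR-4 activator) as percent inhibition. Time to 50% return of platelet function was also derived.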

[3] = Whole blood pharmacokinetics of RUC-4 in STEMI patients; assay type: in vivo, human; conditions: for maximum blood concentration (Cmax), mean±SD / tmax, median [min-max]: whole blood
[4] = Safety and tolerability; assay type: in vivo, human
[5] = assay type: in vivo, human
Summary of the method: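 STEMI patients in three cohorts received one weight-adjusted subcutaneous injection in the outer upper arm before pPCI, at 0.075, 0.090 or 0.110 mg/kg. Platelet counts were taken pre-dose and at 1, 24 and 72 h post dose. Other blood counts and kidney and liver function analytes were also monitored for tolerability.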

[6] = test system: platelet function; conditions: Phase 1, sc; cited from earlier work
[7] = Phase 1, healthy subjects and stable CAD patients on aspirin; cited from earlier work
[8] = test system: platelet aggregation; conditions: cited from earlier work
[9] = test system: platelet function; conditions: ref Bentur et al (submitted), cited from earlier work
[10] = test system: platelet function; conditions: cited from earlier work
[11] = even at peak levels of ticagrelor achieved in vivo, ref Bentur et al (submitted)

Structure (SMILES): NCC(=O)Nc1cncc(-c2nn3c(=O)cc(N4CCNCC4)nc3s2)c1 [RUC-4]
- inhibition of platelet function, iso-TRAP assay, mean (min-max) ([1]; 0.075 mg/kg sc): 77.5% [65.7%-90.6%]
- patients with high-grade (≥77%) inhibition of the VerifyNow iso-TRAP assay ([1]; 0.075 mg/kg sc): 3/8
- inhibition of platelet function, iso-TRAP assay, mean (min-max) ([1]; 0.090 mg/kg sc): 87.5% [73.8%-93.1%]
- patients with high-grade (≥77%) inhibition of the VerifyNow iso-TRAP assay ([1]; 0.090 mg/kg sc): 7/8
- inhibition of platelet function, iso-TRAP assay, mean (min-max) ([1]; 0.110 mg/kg sc): 91.7% [76.4%-99.3%]
- patients with high-grade (≥77%) inhibition of the VerifyNow iso-TRAP assay ([1]; 0.110 mg/kg sc): 7/8
- Base channel inhibition of platelet function, mean (min-max) ([2]; 0.075 mg/kg sc): 86.0% (74.2%-97.7%)
- Base channel inhibition of platelet function, mean (min-max) ([2]; 0.090 mg/kg sc): 92.3% (86.8%-97.1%)
- Base channel inhibition of platelet function, mean (min-max) ([2]; 0.110 mg/kg sc): 93.0% (81.9%-98.6%)
- inhibition of the Base channel assay, on average ([2]; within 15 minutes, sc, all cohorts): more than 90%
- time at which maximum whole blood concentrations were reached, mean ([3]; post dose, all cohorts): 20 min
- maximum blood concentration (Cmax), mean±SD ([3]; 0.075 mg/kg sc): 0.0967 ± 0.026 µg/mL
- tmax, median [min-max] ([3]; 0.075 mg/kg sc): 15 [15-16] minutes
- maximum blood concentration (Cmax), mean±SD ([3]; 0.090 mg/kg sc): 0.1524 ± 0.114 µg/mL
- tmax, median [min-max] ([3]; 0.090 mg/kg sc): 15 [14-45] minutes
- maximum blood concentration (Cmax), mean±SD ([3]; 0.110 mg/kg sc): 0.1298 ± 0.0233 µg/mL
- tmax, median [min-max] ([3]; 0.110 mg/kg sc): 15 [13-45] minutes
- Number of patients with AEs with fatal outcome/death ([4]; 0.075 mg/kg sc): 0 (0%) n/N (%)
- Number of patients with AEs with fatal outcome/death ([4]; 0.090 mg/kg sc): 0 (0%) n/N (%)
- Number of patients with AEs with fatal outcome/death ([4]; 0.110 mg/kg sc): 0 (0%) n/N (%)
- AEs of special interest: Injection site bruising ([4]; Total, all doses): 11 (41%) n/N (%)
- AEs of special interest: Injection site reaction ([4]; Total, all doses): 1 (4%) n/N (%)
- AEs of special interest: Mild access-site bleeding ([4]; Total, all doses): 6 (22%) n/N (%)
- AEs of special interest: Severe access-site bleeding ([4]; Total, all doses): 2 n/N (%)
- Bleeding according to BARC classification: 1 ([4]; Total, all doses): 13 n/N (%)
- Number of patients with AEs with fatal outcome/death ([4]; Total, all doses): 0 (0%) n/N (%)
- most common AEs (injection site bruising, access-site haematoma or bruising) rated as grade 1 ([4]; safety cohort, all doses): 11/16
- bruising at the RUC-4 injection site ([4]; safety cohort, all doses, n=27): 41%
- vascular access-site haematoma or bruising ([4]; safety cohort, all doses, n=27): 30%
- Haemoglobin (mean, SD) ([5]; 24 hours post dose, Cohort 1 (0.075 mg/kg), pre-dose 14.04 (0.95)): 13.82 (2.15) g/dL
- Platelet count (mean, SD) ([5]; 24 hours post dose, Cohort 1 (0.075 mg/kg), pre-dose 226.38 (44.59)): 211.13 (36.22) 109/L
- Haemoglobin (mean, SD) ([5]; 24 hours post dose, Cohort 2 (0.090 mg/kg), pre-dose 13.68 (1.17)): 13.93 (1.46) g/dL
- Platelet count (mean, SD) ([5]; 24 hours post dose, Cohort 2 (0.090 mg/kg), pre-dose 294.44 (74.60)): 273.00 (71.72) 109/L
- Haemoglobin (mean, SD) ([5]; 24 hours post dose, Cohort 3 (0.110 mg/kg), pre-dose 14.31 (1.31)): 13.29 (2.11) g/dL
- Platelet count (mean, SD) ([5]; 24 hours post dose, Cohort 3 (0.110 mg/kg), pre-dose 283.44 (60.85)): 238.13 (46.07) 109/L
- Haemoglobin (mean, SD) ([5]; 72 hours post dose /discharge, Cohort 1 (0.075 mg/kg), pre-dose 14.04 (0.95)): 14.10 (2.13) g/dL
- Platelet count (mean, SD) ([5]; 72 hours post dose /discharge, Cohort 1 (0.075 mg/kg), pre-dose 226.38 (44.59)): 214.88 (49.28) 109/L
- Haemoglobin (mean, SD) ([5]; 72 hours post dose /discharge, Cohort 2 (0.090 mg/kg), pre-dose 13.68 (1.17)): 13.96 (1.14) g/dL
- Platelet count (mean, SD) ([5]; 72 hours post dose /discharge, Cohort 2 (0.090 mg/kg), pre-dose 294.44 (74.60)): 281.67 (79.81) 109/L
- Haemoglobin (mean, SD) ([5]; 72 hours post dose /discharge, Cohort 3 (0.110 mg/kg), pre-dose 14.31 (1.31)): 13.75 (2.24) g/dL
- Platelet count (mean, SD) ([5]; 72 hours post dose /discharge, Cohort 3 (0.110 mg/kg), pre-dose 283.44 (60.85)): 229.00 (47.76) 109/L
- changes in blood counts, or in kidney or liver function analytes ([5]; all cohorts): no clinically meaningful changes
- thrombocytopaenia ([5]; first 72 hours post dose, all patients): No thrombocytopaenia; also recorded: None of the patients included in the study developed thrombocytopaenia; also recorded: did not produce thrombocytopaenia
- return of platelet function [6]: within two hours
- time to high-grade inhibition of platelet function (LTA, 20 μM ADP) [6]: ≤ 15 min
- dose up to which RUC-4 was well tolerated [7]: up to 0.075 mg/kg

Structure (SMILES): CCCCOC(=O)N1CCN(C(=O)[C@H](CP(=O)(O)O)NC(=O)c2cc(N3CC[C@H](OC)C3)nc(-c3ccccc3)n2)CC1 [Selatogrel, selatogrel]
- effect on the VerifyNow P2Y12 assay ([8]; single sc dose prior to PCI, patients with MI): inhibited
- duration of effects ([8]; single sc dose): at least eight hours

Structure (SMILES): CC(=O)Oc1ccccc1C(=O)O [aspirin]
- effect on the iso-TRAP assay ([9]; Supplementary Appendix 2): not affected
- effect on the Base channel assay [10, 11]: not affected

Structure (SMILES): CC(=O)Oc1cc2c(s1)CCN(C(C(=O)C1CC1)c1ccccc1F)C2 (centres unmarked) [prasugrel]
- effect on the Base channel assay ([10]; doses that cause near-complete inhibition of the P2Y12 assay): do not inhibit

Structure (SMILES): CCCSc1nc(N[C@@H]2C[C@H]2c2ccc(F)c(F)c2)c2nnn([C@@H]3C[C@H](OCCO)[C@@H](O)[C@H]3O)c2n1 [ticagrelor]
- inhibition of the iso-TRAP assay ([9]; at peak levels of ticagrelor achieved in vivo): about 20%
- effect on the Base channel assay [10, 11]: not affected

— paper PMC9464482 (EuroIntervention : journal of EuroPCR in collaboration with …, 2021)
